Active and inactive are the calls of the source. The calls are words filed in the database; no cut-off is given here.
Experiments:
[1] = tested on: Radical scavenging activity; experiment: Antioxidant activity assessed as superoxide and DPPH radical scavenging activity; format: functional
Cortical neurone [2] = experiment: Neuroprotective activity against NMDA-induced neurotoxicity in ICR mouse cortical neurons preincubated for 1 hr before NMDA challenge measured after 24 hrs by MTT assay; format: functional
Procedure, shortened: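 12-day ICR mouse (E15) cortical cultures in neurobasal medium without supplement. Pretreatment with compound (methanol vehicle, 0.1% final) for 1 h, then 40 μM NMDA for 24 h. Compound range 10 to 30 μM. Survival by MTT reduction, formazan in DMSO read at 540 nm, normalised as (toxin+compound − toxin)/(control − toxin) × 100.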

Cortical neurone [3] = experiment: Neuroprotective activity against AMPA-induced neurotoxicity in ICR mouse cortical neurons preincubated for 1 hr before AMPA challenge measured after 24 hrs by MTT assay; format: functional
Procedure, shortened: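 Primary cortical cultures from gestation day 15 ICR mouse embryos, grown 12 days in B27-supplemented neurobasal medium, switched to neurobasal without supplement. Compound in methanol (0.1% final), added 1 h before 80 μM AMPA, then 24 h. Viability read by MTT (1 mg/mL, 1 h, 37 °C; DMSO-dissolved formazan at 540 nm), expressed relative to control and excitotoxin-alone wells.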

Cortical neurone [4] = experiment: Neuroprotective activity against glutamate-induced neurotoxicity in ICR mouse cortical neurons at 5 to 10 uM preincubated for 1 hr before glutamate challenge measured after 24 hrs by MTT assay; format: functional
Procedure, shortened: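 Cortical neurons from E15 ICR mouse embryos, matured 12 days, supplement-free neurobasal during assay. 1 h compound pretreatment (0.1% methanol final), then 20 μM glutamate, kept 24 h. MTT 1 mg/mL for 1 h at 37 °C, formazan dissolved in DMSO, absorbance 540 nm; percent protection from control and glutamate-only OD.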

[5] = Inhibition of monoamine oxidase at 60 to 100 uM
[6] = Neuroprotective activity against glutamate-induced neurotoxicity in primary cultured mouse cortical neurons preincubated for 1 hr before glutamate challenge measured after 24 hrs by MTT assay
Cortical neurone [7] = experiment: Neuroprotective activity against kainate-induced neurotoxicity in ICR mouse cortical neurons preincubated for 1 hr before kainate challenge measured after 24 hrs by MTT assay; format: functional
Procedure, shortened: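 Mouse (ICR, gestation day 15) cortical neuron cultures used at day 12 in neurobasal medium lacking supplement. Compound in methanol (0.1% final) given 1 h ahead of 200 μM kainate; incubation 24 h more. Viability by MTT (1 mg/mL, 1 h), DMSO-solubilised formazan at 540 nm, scaled between kainate-alone and untreated control.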

SMILES | Activity [1] | Activity (Cortical neurone [2]) | Activity (Cortical neurone [3]) | Activity (Cortical neurone [4]) | Activity [5] | Activity [6] | Activity (Cortical neurone [7])
COc1ccc2c(c1)CN(c1ccc(OC)cc1CO)CN2C=O | inactive | Dose-dependent effect | inactive | Active | Active | inactive | inactive
COc1ccc(-n2cnc3ccc(OC)cc3c2=O)c(CO)c1 | inactive | Dose-dependent effect | inactive | Active | Active | inactive | inactive
COc1ccc(N2CN(C=O)c3ccc(OC)cc3C2=O)c(CO)c1 | inactive | Dose-dependent effect | inactive | Active | Active | inactive | inactive

From ChEMBL document CHEMBL1150151, “Dictyoquinazols A, B, and C, new neuroprotective compounds from the mushroom Dictyophora indusiata” (J Nat Prod, 2002)
